In test [1] the test system is HCT116 cell line. Kind of test: Sulforhodamine B. Type of test: cell-based, human. Particulars: for inhibition at 100 µM: read-out: Percentage of cell growth inhibition at [100 μM] HCT116. In outline:
(§1)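 Carcinoma lines came from the National Cancer Institute, Cairo, and were grown as monolayers in DMEM with 10% FBS and 1% penicillin–streptomycin. Final DMSO was ≤0.1% (v/v). Cells were treated for 48 h either at a single 100 μM dose (% growth inhibition) or at 0, 6.25, 12.5, 25 and 50 μM. SRB staining was read at 570 nm as % viability. IC50 came from dose–response curve fitting.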

Test [2] has as its system HEPG2 cell line. Briefly: Sulforhodamine B. Type of test: cell-based, human. The conditions noted are these: Homo sapiens, HepG2, 48 h; for IC50: read-out: IC50 (μM) ± SD HEPG2; for inhibition at 100 µM: read-out: Percentage of cell growth inhibition at [100 μM] HEPG2. In outline:
as §1

For test [3], the system named is MCF7 cell line. Briefly: Sulforhodamine B. The conditions noted are these: Homo sapiens, MCF7, 48 h; for IC50: read-out: IC50 (μM) ± SD MCF7; for inhibition at 100 µM: read-out: Percentage of cell growth inhibition at [100 μM] MCF7. Type of test: cell-based, human. In outline:
as §1

The test system of test [4] is HDF cell line (Human Dermal Fibroblasts). Briefly: Sulforhodamine B. Type of test: cell-based. Particulars: Homo sapiens, HDF, 48 h, read-out: Percentage of cell growth inhibition at [100 μM] HDF. In outline:
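Normal human dermal fibroblasts came from the National Cancer Institute, Cairo. Final DMSO was ≤0.1% (v/v). Cells were exposed to the test compound at a single 100 μM dose for 48 h. Growth inhibition was measured by the sulforhodamine-B method, with absorbance read at 570 nm and expressed as percentage of cell viability.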

The test system of test [5] is cancer cell lines (HCT116, HEPG2, MCF7). Briefly: SRB single-dose screen, summary over cancer cell lines. Type of test: cell-based. The conditions noted are these: Homo sapiens, 48 h, read-out: percentage of cell growth inhibition on the cancer cell lines. In outline: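 Human carcinoma lines grown as monolayers in DMEM with 10% FBS and 1% penicillin–streptomycin. Each test compound was applied once at 100 μM for 48 h, with final DMSO at most 0.1% (v/v) in control and treated wells. Growth was measured by sulforhodamine-B staining, with OD read at 570 nm. Percentage growth inhibition was calculated from viability relative to the untreated control.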

The target in test [6] is EGFR kinase (Homo sapiens, UniProt P00533). Kind of test: EGFR kinase inhibitory assay. Particulars: for % of EGFR inhibition: concentration not given, average of three replicates. Type of test: biochemical.
For test [7], the system named is HCT-116 cells. Kind of test: Annexin V/PI staining flow cytometry. Type of test: cell-based, human. The conditions noted are these: HCT-116, treated at IC50 = 8.5 μM, 48 h. For orientation: Flow cytometry measures light scatter and fluorescence of single cells or particles in a stream.
The subject of test [8] is HCT-116 cells. Briefly: DNA content-flow cytometry cell cycle analysis. Type of test: cell-based, human. The conditions noted are these: HCT-116, treated at IC50 = 8.5 μM, 48 h; control 3.77%.
Test [9] relates to HCT-116 cells. Kind of test: RT-PCR of apoptosis-related genes. Type of test: cell-based, human. Particulars: HCT-116, IC50 = 8.5 μM, 48 h, untreated control = 1. In outline:
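HCT-116 cells were exposed to the test compound for 48 h, alongside untreated cells. Relative expression of apoptosis-related genes was measured by real-time PCR. Ct values were normalised to β-actin, and untreated control was set to fold change = 1. Data are the mean ± SD of 3 independent runs.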

Setting [10] is: Homo sapiens, HCT-116, 48 h, read-out: IC50 (μM) ± SD HCT116, 48 h treatment, SRB.

Where two headings read alike, the source gives them in different places.

Sequence of EGFR kinase (P00533 25-1210): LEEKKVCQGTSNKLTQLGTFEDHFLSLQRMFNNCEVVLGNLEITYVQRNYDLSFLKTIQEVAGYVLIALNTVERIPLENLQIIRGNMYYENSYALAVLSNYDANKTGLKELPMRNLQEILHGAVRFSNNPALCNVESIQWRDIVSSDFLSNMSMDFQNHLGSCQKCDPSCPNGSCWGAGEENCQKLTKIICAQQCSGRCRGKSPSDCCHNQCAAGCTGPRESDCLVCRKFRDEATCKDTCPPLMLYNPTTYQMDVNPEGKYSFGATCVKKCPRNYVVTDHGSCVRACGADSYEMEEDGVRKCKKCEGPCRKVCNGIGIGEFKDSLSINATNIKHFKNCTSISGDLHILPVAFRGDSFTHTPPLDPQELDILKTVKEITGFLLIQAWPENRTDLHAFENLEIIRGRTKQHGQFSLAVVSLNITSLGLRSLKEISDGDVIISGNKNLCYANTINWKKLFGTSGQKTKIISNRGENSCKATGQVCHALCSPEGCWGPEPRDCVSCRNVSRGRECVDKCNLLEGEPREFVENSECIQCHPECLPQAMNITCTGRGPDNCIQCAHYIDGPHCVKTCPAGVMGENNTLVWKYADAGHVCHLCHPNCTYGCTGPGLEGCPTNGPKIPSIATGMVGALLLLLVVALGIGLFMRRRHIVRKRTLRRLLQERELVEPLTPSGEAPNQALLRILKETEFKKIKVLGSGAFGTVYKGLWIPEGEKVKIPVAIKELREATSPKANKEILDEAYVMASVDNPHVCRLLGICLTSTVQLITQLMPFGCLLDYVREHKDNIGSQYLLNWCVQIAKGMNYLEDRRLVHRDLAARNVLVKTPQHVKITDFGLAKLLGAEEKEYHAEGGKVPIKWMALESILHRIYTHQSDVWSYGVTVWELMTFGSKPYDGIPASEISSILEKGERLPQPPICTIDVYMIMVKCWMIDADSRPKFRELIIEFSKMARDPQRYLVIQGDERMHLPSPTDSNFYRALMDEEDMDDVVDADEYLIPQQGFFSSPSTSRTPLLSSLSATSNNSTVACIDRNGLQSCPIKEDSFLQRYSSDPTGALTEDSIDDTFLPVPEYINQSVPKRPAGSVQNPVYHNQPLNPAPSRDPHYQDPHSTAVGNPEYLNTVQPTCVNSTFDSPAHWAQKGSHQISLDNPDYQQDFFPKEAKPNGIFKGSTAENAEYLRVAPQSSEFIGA

Take `O=C(COc1ccc(C=NN=c2sc(-c3ccc(Cl)cc3)nn2-c2ccccc2)cc1)N1CCN(C(=O)COc2ccc(C=NN=c3sc(-c4ccc(Cl)cc4)nn3-c3ccccc3)cc2)CC1` [Compound 13b, 1,1′-(Piperazine-1,4-diyl)bis(2-(4-(((5-(4-chlorophenyl)-3-phenyl-1,3,4-thiadiazol-2(3H)-ylidene)-hydrazono)methyl)phenoxy)ethanone)]: the IC50 (in general, the point on the concentration scale where inhibition reaches its midpoint) in [1] (setting [10]) came out at 18.4 ± 4 µM; in test [2], 24.5 ± 4 µM; in [3], 19.4 ± 3 µM. In addition, the inhibition (in general, the relative decrease from the control value, in per cent) at 100 µM is 89.3 ± 2.83% in test [1] (Homo sapiens, HCT-116, 48 h); 85.1 ± 3.16% in [2]; 90.8 ± 1.39% in [3]; 79.2 ± 3.71% in test [4]; more than 80% in test [5].
Regarding `Cc1nc(NN=Cc2ccc(OCC(=O)N3CCN(C(=O)COc4ccc(C=NNc5nc(C)c(N=Nc6ccccc6)s5)cc4)CC3)cc2)sc1N=Nc1ccccc1` [Compound 9a, 1,1′-(Piperazine-1,4-diyl)bis(2-(4-(((4-methyl-5-(phenylazo)thiazol-2-yl)hydrazono)methyl)-phenoxy)ethanone)], the IC50 was 9.98 ± 2 µM in test [1] (setting [10]), 23.8 ± 4 µM in test [2], 13.7 ± 2.3 µM in test [3] and 0.0121 ± 4e-05 µM in [6]. The inhibition at 100 µM in test [1] (Homo sapiens, HCT-116, 48 h) was 81 ± 3.91%; in [2], 74.7 ± 4.49%; in [3], 85.9 ± 5.94%; in test [4], 18.2 ± 11.5%; in test [5] it was more than 80%. The “% of EGFR inhibition” value in test [6] is given as 83.7 ± 1.4%.
For `Cc1nc(NN=Cc2ccccc2OCC(=O)N2CCN(C(=O)COc3ccccc3C=NNc3nc(C)c(N=Nc4ccc(Br)cc4)s3)CC2)sc1N=Nc1ccc(Br)cc1` [Compound 9i, 1,1′-(Piperazine-1,4-diyl)bis(2-(2-(((4-methyl-5-(4-bromophenylazo)thiazol-2-yl)hydrazono)-methyl)phenoxy)ethanone)], the IC50 turned out to be 8.5 µM in test [1] (setting [10]); 8.51 ± 2.5 µM in test [1] (read-out: IC50 (μM) ± SD HCT116, 48 h treatment, SRB); 22 ± 2.9 µM in [2]; 13 ± 2.8 µM in [3]; 0.0012 ± 5e-05 µM in test [6]. The inhibition at 100 µM in test [1] (Homo sapiens, HCT-116, 48 h) was 89.6 ± 5.3%; in test [2], 91 ± 3.56%; in [3] it was 89.9 ± 2.3%; in test [4], 71.6 ± 17.3%; in test [5], more than 80%. Moreover, the “% of EGFR inhibition” value in test [6] is recorded as 97.5 ± 2.1%. The “induction of apoptotic cell death vs untreated control” value in test [7] amounted to 4.16 fold. Further, the “induction of necrosis cell death vs untreated control” value in test [7] is reported as 4.79 fold. The same compound came in with an early apoptosis in test [7] (control 1.69%) of 0.54%. Further, the late apoptosis in test [7] (control 2.36%) amounted to 16.31%. The compound also had a total apoptosis in [7] (control 4.05%) of 16.85%. The “cell population at the P2 phase” value in [8] stood at 51.89%. For the same compound, the “Bcl-2 expression fold change” value in test [9] (downregulated) was found to be 0.76 fold change. Moreover, the P53 fold change in [9] (upregulated) is listed as 10.87 fold change. For the same compound, the “caspase-3 level fold change” value in test [9] (upregulated) came to 9.87 fold change. Moreover, in test [9] (upregulated), the “caspase-8 level fold change” value was determined as 7.6 fold change. Further, the “caspase-9 level fold change” value in [9] (upregulated) was found to be 11.6 fold change.
Consider `Cc1ccc(N=Nc2sc(NN=Cc3ccc(OCC(=O)N4CCN(C(=O)COc5ccc(C=NNc6nc(C)c(N=Nc7ccc(C)cc7)s6)cc5)CC4)cc3)nc2C)cc1` [Compound 9b, 1,1′-(Piperazine-1,4-diyl)bis(2-(4-(((4-methyl-5-(4-tolylazo)thiazol-2-yl)hydrazono)methyl)-phenoxy)ethanone)], for which the 50% inhibitory concentration (IC50) came to 11.5 ± 2.5 µM in test [1] (setting [10]), 26.5 ± 2.7 µM in test [2], 24.7 ± 3.6 µM in [3] and 0.0546 ± 0.0009 µM in test [6]. For the same compound, the inhibition at 100 µM in test [1] (Homo sapiens, HCT-116, 48 h) was 85.2 ± 2.11%; in test [2], 56.5 ± 4.93%; in test [3] it was 89.5 ± 2.34%; in test [4], 27.6 ± 25.1%; in [5], more than 80%. Also, the “% of EGFR inhibition” value in [6] worked out at 74.8 ± 1.6%.
In the case of `NC(=S)NN=Cc1ccccc1OCC(=O)N1CCN(C(=O)COc2ccccc2C=NNC(N)=S)CC1` [Compound 7b, 1,1′-(Piperazine-1,4-diyl)bis(2-(2-(2-carbamothioylhydrazono)methylphenoxy)ethanone)], the IC50 in test [1] (setting [10]) turned out to be 20.7 ± 1.5 µM; in test [2] it was 41.3 ± 3.9 µM; in test [3], 48.5 ± 4.8 µM; in test [6], 0.0035 ± 0.0001 µM. Further, the inhibition at 100 µM in test [1] (Homo sapiens, HCT-116, 48 h) is 90.1 ± 3.41%; in [2] it was 89.1 ± 2.22%; in test [3], 88.9 ± 5.46%; in test [4], 66.5 ± 11.5%; in test [5] it was more than 80%. Also, the “% of EGFR inhibition” value in test [6] was determined as 89.7 ± 2.8%.
Turning to `Cc1nc(NN=Cc2ccc(OCC(=O)N3CCN(C(=O)COc4ccc(C=NNc5nc(C)c(N=Nc6ccc([N+](=O)[O-])cc6)s5)cc4)CC3)cc2)sc1N=Nc1ccc([N+](=O)[O-])cc1` [Compound 9e, 1,1′-(Piperazine-1,4-diyl)bis(2-(4-(((4-methyl-5-(4-nitrophenylazo)thiazol-2-yl)hydrazono)methyl)-phenoxy)ethanone)], the IC50 in [1] (setting [10]) was 20.4 ± 3.4 µM; in test [2], 32.2 ± 4.5 µM; in test [3] it was 22 ± 4.5 µM. For the same compound, the inhibition at 100 µM is 86.8 ± 2.09% in test [1] (Homo sapiens, HCT-116, 48 h); 77.5 ± 7.73% in [2]; 84.6 ± 2.02% in [3]; 18.6 ± 32.1% in test [4]; more than 80% in [5].
